From ChEMBL document CHEMBL1153999, “5,6-Diarylanthranilo-1,3-dinitriles as a new class of antihyperglycemic agents” (Bioorg Med Chem Lett, 2009) come the findings set out here.

Molecules are shown by their SMILES. In brackets after ≈: the same amount, converted by molar mass. Activity calls are given as the source filed them. The calls are words filed in the database; no cut-off is given here.

Data set [1] has as its target Maltase-glucoamylase (Homo sapiens) (UniProt O43451). Nature of the data set: Inhibition of alpha-glucosidase at 100 uM. The gist of the method:
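Purified α-glucosidase (0.1 mg/mL) was assayed in 67 mM sodium phosphate (pH 6.8) with 1.0 mg/mL glutathione, 1 mL. The reaction was started with 3.0 mg/mL pNPG and followed at 405 nm every 30 s for 3 min.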

The target of data set [2] is T1, Tyrosine-protein phosphatase non-receptor type 1 (Homo sapiens) (UniProt P18031).
T1 sequence (whole entry): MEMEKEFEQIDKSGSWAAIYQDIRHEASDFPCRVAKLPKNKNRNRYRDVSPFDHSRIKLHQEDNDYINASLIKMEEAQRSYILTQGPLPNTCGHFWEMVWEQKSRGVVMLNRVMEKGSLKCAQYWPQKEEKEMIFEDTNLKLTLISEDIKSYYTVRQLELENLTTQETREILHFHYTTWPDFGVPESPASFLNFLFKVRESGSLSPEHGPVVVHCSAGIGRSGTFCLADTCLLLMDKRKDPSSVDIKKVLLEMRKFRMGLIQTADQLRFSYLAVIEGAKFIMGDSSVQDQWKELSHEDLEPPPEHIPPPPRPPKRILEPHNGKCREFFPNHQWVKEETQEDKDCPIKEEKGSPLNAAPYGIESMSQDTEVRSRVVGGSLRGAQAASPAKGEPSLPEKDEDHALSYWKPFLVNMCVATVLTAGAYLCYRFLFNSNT
Nature of the data set: Inhibition of PTP1B at 100 uM. The gist of the method: (§1)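 The PTP-1B assay used 10 mM pNPP in 50 mM HEPES (pH 7.0) with 1 mM DTT and 2 mM EDTA, 1.0 mL, 37 °C for 30 min. It was stopped with 0.1 N NaOH and read at 410 nm. p-Nitrophenolate was calculated with ε 1.78 × 10⁴ M⁻¹ cm⁻¹. Sodium vanadate was the reference.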

For data set [3], the target named is T2, Glucose-6-phosphatase catalytic subunit 1 (Homo sapiens) (UniProt P35575).
T2 sequence (whole entry): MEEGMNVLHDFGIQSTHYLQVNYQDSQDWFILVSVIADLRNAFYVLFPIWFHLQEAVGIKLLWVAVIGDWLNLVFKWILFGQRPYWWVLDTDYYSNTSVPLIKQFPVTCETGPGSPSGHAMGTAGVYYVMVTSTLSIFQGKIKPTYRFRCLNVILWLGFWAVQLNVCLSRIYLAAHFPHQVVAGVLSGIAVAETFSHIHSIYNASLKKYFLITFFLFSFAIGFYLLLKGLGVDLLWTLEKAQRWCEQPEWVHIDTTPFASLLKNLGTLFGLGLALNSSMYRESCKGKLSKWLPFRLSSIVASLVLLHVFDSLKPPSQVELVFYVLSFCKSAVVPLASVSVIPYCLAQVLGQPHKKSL
Nature of the data set: Inhibition of glucose-6-phosphatase at 100 uM. The gist of the method: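 Compound was preincubated 10 min with glucose-6-phosphatase in 1.0 mL of 0.3 M citrate (pH 6.0), 28 mM EDTA, 14 mM NaF and 200 mM glucose-6-phosphate. The mixture was incubated 30 min at 37 °C and stopped with 10% TCA. Released Pi in the supernatant was measured by Taussky–Shorr; activity is µmol Pi/min/mg protein.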

Data set [4] has as its target Glycogen phosphorylase. Nature of the data set: Inhibition of glycogen phosphorylase.
The test system of data set [5] is Glycogen phosphorylase. Nature of the data set: Inhibition of glycogen phosphorylase at 100 uM.
Data set [6] has as its target T3, Tyrosine-protein phosphatase non-receptor type 1 (Homo sapiens, UniProt P18031).
T3 sequence (P18031 whole entry): T1 sequence (whole entry)
The data set is described as follows: Inhibition of PTP1B. The method in brief: as §1

For data set [7], the system named is Rattus norvegicus. The data set is described as follows: Antihyperglycemic activity in Sprague-Dawley rat assessed as inhibition of streptozotocin-induced increase in blood glucose level at 100 mg/kg, po after 5 hrs. It counts as functional. Further details: scale not given: the % may be the effect or the level left. The method in brief: (§2)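 Overnight-fasted male Sprague–Dawley rats were made diabetic with streptozotocin 60 mg/kg ip in 100 mM citrate (pH 4.5). Rats with glucose >10 mM at 48 h and a baseline of 140–270 mg/dL were used, 5 per group. Test suspension or 1% gum acacia vehicle was given orally, then sucrose 2.5 g/kg orally 30 min later. Glucose was read at 30–1440 min; % activity is from AUC versus vehicle (Dunnett test).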

For data set [8], the system named is Rattus norvegicus. Nature of the data set: Antihyperglycemic activity in Sprague-Dawley rat assessed as inhibition of streptozotocin-induced increase in blood glucose level at 100 mg/kg, po after 24 hrs. In kind it is functional. Set-up: scale not given: the % may be the effect or the level left. The gist of the method:
as §2

Data set [9] relates to Rattus norvegicus. The data set is described as follows: Toxicity in Sprague-Dawley rat up to 250 mg/kg, po. It counts as organism-based. Set-up: dose 250 mg/kg, route oral. The settings on record: in vivo.
The nature of data set [10]: Solubility in triple distilled water. It counts as physicochemical.

Sequence of Maltase-glucoamylase (Homo sapiens) (O43451 whole entry, looked up): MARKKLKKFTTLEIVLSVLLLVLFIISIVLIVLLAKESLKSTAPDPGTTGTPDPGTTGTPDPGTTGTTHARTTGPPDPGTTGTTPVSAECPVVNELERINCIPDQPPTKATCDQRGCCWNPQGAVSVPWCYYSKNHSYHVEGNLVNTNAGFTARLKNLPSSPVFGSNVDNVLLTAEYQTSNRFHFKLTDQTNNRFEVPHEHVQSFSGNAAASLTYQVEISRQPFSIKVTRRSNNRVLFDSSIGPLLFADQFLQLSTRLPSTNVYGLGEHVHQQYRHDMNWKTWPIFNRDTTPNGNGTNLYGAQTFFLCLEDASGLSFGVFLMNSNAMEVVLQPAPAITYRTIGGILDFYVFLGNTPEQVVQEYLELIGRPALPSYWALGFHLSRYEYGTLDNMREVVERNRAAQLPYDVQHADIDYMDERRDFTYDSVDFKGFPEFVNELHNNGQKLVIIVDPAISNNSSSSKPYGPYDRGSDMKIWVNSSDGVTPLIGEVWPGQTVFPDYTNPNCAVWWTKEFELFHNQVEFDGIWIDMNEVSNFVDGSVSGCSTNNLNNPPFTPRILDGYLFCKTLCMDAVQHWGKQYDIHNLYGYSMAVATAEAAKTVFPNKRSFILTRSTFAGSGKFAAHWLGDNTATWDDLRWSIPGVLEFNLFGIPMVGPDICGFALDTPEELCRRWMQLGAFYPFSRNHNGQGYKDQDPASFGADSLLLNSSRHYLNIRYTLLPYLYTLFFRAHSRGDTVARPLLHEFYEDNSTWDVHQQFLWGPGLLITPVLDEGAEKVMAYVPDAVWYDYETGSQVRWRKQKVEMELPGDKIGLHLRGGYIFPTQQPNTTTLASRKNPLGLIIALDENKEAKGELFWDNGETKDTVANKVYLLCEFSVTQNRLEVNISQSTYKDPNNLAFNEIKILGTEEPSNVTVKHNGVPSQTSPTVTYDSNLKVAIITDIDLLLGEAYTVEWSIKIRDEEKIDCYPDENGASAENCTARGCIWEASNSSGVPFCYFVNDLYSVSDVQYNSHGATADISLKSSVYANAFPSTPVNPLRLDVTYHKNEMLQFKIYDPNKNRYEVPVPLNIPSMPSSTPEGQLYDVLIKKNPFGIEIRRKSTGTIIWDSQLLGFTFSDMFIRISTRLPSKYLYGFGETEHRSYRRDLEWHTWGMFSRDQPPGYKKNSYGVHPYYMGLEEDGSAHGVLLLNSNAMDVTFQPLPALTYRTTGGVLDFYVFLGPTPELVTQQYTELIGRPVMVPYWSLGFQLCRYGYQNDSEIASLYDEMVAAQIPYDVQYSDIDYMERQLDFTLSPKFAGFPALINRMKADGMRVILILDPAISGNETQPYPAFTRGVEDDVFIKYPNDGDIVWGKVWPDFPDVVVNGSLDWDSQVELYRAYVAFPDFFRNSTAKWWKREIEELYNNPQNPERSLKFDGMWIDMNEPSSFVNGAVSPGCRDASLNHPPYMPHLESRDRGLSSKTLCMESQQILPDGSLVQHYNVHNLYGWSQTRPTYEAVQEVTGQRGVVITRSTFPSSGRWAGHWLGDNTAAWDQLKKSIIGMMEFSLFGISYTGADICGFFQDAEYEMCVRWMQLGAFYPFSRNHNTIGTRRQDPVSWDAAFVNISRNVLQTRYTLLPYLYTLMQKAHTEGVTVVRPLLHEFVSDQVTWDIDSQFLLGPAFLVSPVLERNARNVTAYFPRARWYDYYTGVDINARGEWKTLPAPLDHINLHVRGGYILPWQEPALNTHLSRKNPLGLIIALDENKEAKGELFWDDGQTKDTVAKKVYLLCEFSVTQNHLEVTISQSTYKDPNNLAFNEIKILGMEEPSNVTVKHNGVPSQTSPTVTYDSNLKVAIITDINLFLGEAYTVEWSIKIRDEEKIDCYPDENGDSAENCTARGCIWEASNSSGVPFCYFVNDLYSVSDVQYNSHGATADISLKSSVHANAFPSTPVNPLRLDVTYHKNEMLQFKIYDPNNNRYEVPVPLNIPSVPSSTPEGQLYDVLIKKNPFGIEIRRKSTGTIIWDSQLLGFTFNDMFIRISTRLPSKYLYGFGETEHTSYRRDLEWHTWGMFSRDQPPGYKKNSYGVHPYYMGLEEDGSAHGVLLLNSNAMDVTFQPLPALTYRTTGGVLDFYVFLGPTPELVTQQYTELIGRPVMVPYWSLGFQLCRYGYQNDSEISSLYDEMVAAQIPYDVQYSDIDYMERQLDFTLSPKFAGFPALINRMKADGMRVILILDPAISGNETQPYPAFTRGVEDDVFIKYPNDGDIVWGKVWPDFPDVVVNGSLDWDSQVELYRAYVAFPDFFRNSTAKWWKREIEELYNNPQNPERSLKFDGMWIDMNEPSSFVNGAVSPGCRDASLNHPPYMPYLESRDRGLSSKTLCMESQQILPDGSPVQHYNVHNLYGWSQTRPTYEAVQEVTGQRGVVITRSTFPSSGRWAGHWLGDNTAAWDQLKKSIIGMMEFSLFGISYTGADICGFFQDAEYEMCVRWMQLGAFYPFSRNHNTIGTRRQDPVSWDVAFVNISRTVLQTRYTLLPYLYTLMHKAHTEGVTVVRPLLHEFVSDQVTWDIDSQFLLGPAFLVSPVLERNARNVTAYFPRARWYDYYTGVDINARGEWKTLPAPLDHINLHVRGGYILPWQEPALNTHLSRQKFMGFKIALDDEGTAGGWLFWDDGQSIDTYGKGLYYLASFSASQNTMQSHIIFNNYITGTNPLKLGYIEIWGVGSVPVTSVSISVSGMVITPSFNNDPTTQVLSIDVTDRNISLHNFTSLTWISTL

For the molecule `COc1ccc(-c2c(C#N)c(N)c(C#N)c(SC)c2-c2ccc(F)cc2)c(OC)c1`, the inhibition (as a rule, the percentage by which the read-out fell short of the control) was found to be 11.5% in data set [1], 28.2% in [2], 1.9% in data set [3] and 74.3% in the data set with Glycogen phosphorylase [5]. Also, the IC50 (as a rule, the point on the concentration scale where inhibition reaches its midpoint) against Glycogen phosphorylase [4] was determined as 79 µM.
For the molecule `COc1ccc(-c2c(C#N)c(N)c(C#N)c(SC)c2-c2ccccc2)cc1`, the inhibition in [1] amounted to 5.7%; in data set [2], 61.5%; in data set [3] it was 6.8%; in the data set with Glycogen phosphorylase [5], 37.9%. For the same molecule, inhibition in [6] was half-maximal at 86 µM (IC50). Further, the Activity in the data set on Rattus norvegicus [7] was 26.5%; in the data set with Rattus norvegicus [8], 36.9%; with Rattus norvegicus [9], “Non-toxic”.
Turning to `CSc1c(C#N)c(N)c(C#N)c(Cc2ccccc2)c1-c1ccccc1`, the inhibition in data set [3] turned out to be 24.5%; in the data set with Glycogen phosphorylase [5], 11.6%.
Consider `CSc1c(C)c(-c2ccc(Cl)cc2)c(C#N)c(N)c1C#N`, for which the inhibition stood at 6.7% in data set [1], 7.3% in [2], 19.3% in data set [3] and 12.5% with Glycogen phosphorylase [5].
The like results for `COc1ccc(-c2c(C#N)c(N)c(C#N)c(SC)c2-c2ccc(OC)c(OC)c2)cc1` were, in that order, 25.9%, 30.7%, 0.3% and 13.8%.
The matching figures for `CSc1c(C#N)c(N)c(C#N)c(C)c1-c1ccc(F)cc1`: 17.3%, 3.6%, 41.8% and 5%.
The like results for `CSc1c(C)c(-c2ccccc2)c(C#N)c(N)c1C#N` were, in that order, 6.7%, “inactive”, 0.96% and 45%.
Take `Cc1c(-c2ccccc2)c(C#N)c(N)c(C#N)c1N1CCCCC1`: the inhibition in data set [2] was determined as 31.1%; in data set [3], 38.2%; with Glycogen phosphorylase [5], 4.7%.
In the case of `COc1ccc(-c2c(C)c(C#N)c(N)c(C#N)c2SC)cc1OC`, the inhibition in data set [1] is 6.7%; in [2], 0%; in [3], 6.1%; in the data set with Glycogen phosphorylase [5], 10%.
The matching figures for `CSc1c(C#N)c(N)c(C#N)c(C)c1-c1ccccc1F`: “inactive”, 40.2%, 8.2% and 20%.
`COc1ccc(-c2c(C#N)c(N)c(C#N)c(SC)c2-c2ccc(F)cc2)cc1`: the inhibition in data set [1] was 13.4%; in [2] it was 48.8%; in data set [3], 5.5%. The Activity worked out at 22.1% with Rattus norvegicus [7] and 25.2% with Rattus norvegicus [8]. Moreover, the inhibition result in the data set on Glycogen phosphorylase [5] is “inactive”.
Turning to `Cc1c(-c2ccccc2)c(C#N)c(N)c(C#N)c1N1CCC(C)CC1`, the inhibition result in data set [2] was “inactive”. Further, the inhibition in data set [3] came to 10.9%; in the data set on Glycogen phosphorylase [5], 2.3%.
With `CSc1c(C#N)c(N)c(C#N)c(-c2ccccc2)c1-c1ccccc1`, the inhibition in [1] worked out at 10.5%; in [2], 81.6%; in data set [3], 7.4%. It took 58 µM to reach half-maximal inhibition in [6] (IC50). Moreover, the Activity in the data set on Rattus norvegicus [7] was 24.1%; in the data set with Rattus norvegicus [8] it was 28.1%; in the data set with Rattus norvegicus [9] it was “Non-toxic”. Further, the concentration in solution in [10] (solubility) came to 0.13 µg/mL (≈ 0.381 µM). Also, in the data set with Glycogen phosphorylase [5], the inhibition result was “inactive”.
Take `COc1ccc(-c2c(C)c(SC)c(C#N)c(N)c2C#N)cc1`: the inhibition in data set [1] is 17.3%; in data set [2] it was 0%; in data set [3], 12.3%; in the data set on Glycogen phosphorylase [5], 37.5%.
`COc1ccc(-c2c(C)c(C#N)c(N)c(C#N)c2SC)c(OC)c1`: the inhibition in [1] is 10.5%; in [2] it was 25.6%; in data set [3] it was 0.08%; in the data set on Glycogen phosphorylase [5] it was 50%.
The like results for `CSc1c(C#N)c(N)c(C#N)c(C)c1-c1ccc(C(F)(F)F)cc1` were, in that order, 22.1%, 58.5%, 14.4% and 55%.
With `COc1ccc(-c2c(C)c(N3CCCCC3)c(C#N)c(N)c2C#N)cc1`, the inhibition result in data set [2] is “inactive”. Besides, the inhibition came to 33.3% in data set [3] and 15.7% in the data set with Glycogen phosphorylase [5].
Consider `COc1ccc(-c2c(C#N)c(N)c(C#N)c(SC)c2-c2ccc(OC)cc2)cc1`, for which the inhibition in data set [1] worked out at 14.4%; in [2], 76.9%; in data set [3], 5.5%; with Glycogen phosphorylase [5] it was 6.9%. This molecule yielded a 50% inhibitory concentration (IC50) in data set [6] of 72 µM. Further, the Activity in the data set with Rattus norvegicus [7] was 17.5%; with Rattus norvegicus [8] it was 17.6%; with Rattus norvegicus [9] it was “Non-toxic”.
Turning to `CN(C)C(=N)NC(=N)N` [METFORMIN], the Activity is recorded as 20.9% with Rattus norvegicus [7] and 21.9% with Rattus norvegicus [8].
